Source: PubChem BioAssay
The list is not random: actives were taken first. Their share in the collection is about 3.8%.
Kir21 block = blocks the mouse Kir2.1 inward-rectifier potassium channel | P35561 | HEK293-Kir2.1, FluxOR thallium flux fluorescence; stronger effect = lower value | B-score at 10 µM | 310,000 tested, 0.85% active | AID 1672;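 active = fluorescence ratio B-score at or below minus 3 SD of library scores, with starting-brightness B-score within 2 SD, cut at about -4.2 in these data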;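 note: channel flux triggered by added potassium and thallium sulfate stimulus; B-score of peak minus minimum fluorescence over baseline after thallium stimulus; more negative B-score means stronger Kir2.1 block with less thallium influx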
KCNQ1 inh = blocks the human KCNQ1 potassium channel; 310,000 tested, 1.3% active; B-score at 10 µM; CHO-K1 KCNQ1, FluxOR thallium flux fluorescence; stronger effect = higher value; P51787; AID 2642;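 active = compounds whose thallium flux B-score, printed positive for inhibition, exceeds three library SD while starting fluorescence stays within three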;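 note: channel opened by potassium depolarization with thallium stimulus after 20 min compound exposure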
hERG protect = hERG (human) protection from proarrhythmic block. 310,000 tested, 0.51% active. Q12809. activation (rescue from dofetilide block), less the hit threshold, % at 10 µM. AID 1511. CHO-hERG, FluxOR thallium flux, dofetilide IC70 present;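 active = activation above the mean of controls blocked by dofetilide plus 5 SD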;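 note: thallium influx through hERG after potassium depolarization seen as dye fluorescence rise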
KCNK3 inh = human KCNK3 channel inhibition, primary screen; CHO-KCNK3 thallium flux, FluxOR fluorescence; stronger effect = lower value; B-score at 10 µM; 340,000 tested, 0.84% active; AID 602410;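 active = B-score under library mean minus 4 SD, starting fluorescence ratio at most library mean plus 5 SD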;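 note: more negative B-score means stronger inhibition of thallium flux through KCNK3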
Target sequence (O14649 whole entry, looked up): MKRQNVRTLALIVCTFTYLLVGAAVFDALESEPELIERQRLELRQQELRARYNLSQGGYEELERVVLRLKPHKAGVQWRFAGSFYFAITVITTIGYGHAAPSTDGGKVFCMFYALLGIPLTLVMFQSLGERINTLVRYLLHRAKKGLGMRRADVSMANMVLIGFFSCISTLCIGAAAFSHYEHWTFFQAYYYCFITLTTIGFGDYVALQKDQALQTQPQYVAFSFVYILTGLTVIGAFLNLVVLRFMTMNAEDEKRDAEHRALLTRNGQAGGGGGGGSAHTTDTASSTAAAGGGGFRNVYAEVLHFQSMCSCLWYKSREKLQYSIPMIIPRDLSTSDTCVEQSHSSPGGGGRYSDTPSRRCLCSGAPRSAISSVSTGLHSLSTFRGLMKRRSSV
KCNK9 inh = inhibitors of human KCNK9 two-pore domain potassium channel. 310,000 tested, 1.2% active. Q9NPC2. B-score at 10 µM. HEK293 KCNK9, FluxOR thallium flux fluorescence; stronger effect = lower value;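 active = ratio B-score over 3 SD below the library mean, with starting fluorescence within 5 SD of its mean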;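 note: negative B-score means less thallium flux so channel inhibition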
Target sequence (Q9NPC2 whole entry, looked up, the tested form may be a part): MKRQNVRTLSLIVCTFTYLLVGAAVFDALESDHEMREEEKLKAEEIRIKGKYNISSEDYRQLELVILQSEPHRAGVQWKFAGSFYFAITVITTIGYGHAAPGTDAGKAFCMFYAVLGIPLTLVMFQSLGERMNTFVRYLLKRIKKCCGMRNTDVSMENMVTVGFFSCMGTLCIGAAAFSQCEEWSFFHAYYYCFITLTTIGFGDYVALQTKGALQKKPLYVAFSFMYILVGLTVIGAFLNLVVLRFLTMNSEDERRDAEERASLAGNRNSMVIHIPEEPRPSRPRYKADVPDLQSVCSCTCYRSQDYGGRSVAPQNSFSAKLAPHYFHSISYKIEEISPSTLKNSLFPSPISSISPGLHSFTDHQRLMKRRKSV
KCNQ1 pot = potentiators or activators of human KCNQ1 potassium channel. P51787. CHO-K1 KCNQ1, thallium flux FluxOR fluorescence; stronger effect = higher value. B-score at 10 µM. 310,000 tested, 0.35% active. AID 2648;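 active = fluorescence ratio B-score, a plate-corrected score, at least three library SD, with initial intensity B-score within 5 SD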
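Assay system: CHO-K1 cells stably expressing KCNQ1; Medium: assay buffer with matched DMSO; Also added: K+/Tl+ depolarizing stimulus; Dosing: single dose; Timing: dye 90 min, compound 20 min, room temperature; Measured by: kinetic FluxOR thallium fluorescence, 10-s 1-Hz baseline, 110-s post-stimulus read; Read-out: peak-minus-minimum fluorescence over initial fluorescence, negative-control normalized, B-scored.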
KCNK9 inh conf = human KCNK9 inhibitor confirmation. HEK293 KCNK9 cells, FluxOR thallium flux fluorescence. shares compounds with KCNK9 inh. inhibition, % at 10 µM. AID 492992. 4,900 tested, 43% active;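 active = thallium signal inhibited by more than 5 SD of the compound-free buffer control wells, on both duplicate plates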
Kir2-1 spec = selectivity of KCNK9 modulators against mouse Kir2.1. shares compounds with KCNK9 inh. Kir2.1 cells, FluxOR thallium flux fluorescence. inhibition, % at 10 µM. 4,900 tested, 4% active;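 active = thallium signal drop more than 5 SD beyond the mean of the no-compound control wells, seen in both duplicate plates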;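 note: signal is fluorescence rise after thallium addition divided by baseline fluorescence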
KCNK9 uninduced = non-induced cell nonspecific activity of KCNK9 modulators. non-induced KCNK9-HEK293, FluxOR thallium flux. shares compounds with KCNK9 inh. inhibition, % at 10 µM. 4,900 tested, 40% active;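 active = thallium signal drop beyond 5 SD of the untreated control mean, on both duplicate plates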
Of the large screens only hits and unclear results are named; the others gave an inactive call (follow-up assays come after a bar, where shown).

Cc1cccc(/C=N/n2c(COc3ccccc3)n[nH]c2=S)c1	KCNK9 inh -8.98, KCNQ1 pot 14 | KCNK9 inh conf inactive | Kir2-1 spec inactive | KCNK9 uninduced inactive
O=C(NCc1ccccc1)C1=C[C@H](c2ccc(Br)cc2)C[C@H](OCc2ccc(CO)cc2)O1	none | KCNK9 inh conf inactive | Kir2-1 spec inactive | KCNK9 uninduced inactive
O=[N+]([O-])c1ccc(S(=O)(=O)Nc2ccc3c(c2)OCCO3)cc1	KCNK9 inh -8.1 | KCNK9 inh conf inactive | Kir2-1 spec inactive | KCNK9 uninduced inactive
CCOc1cc(C2NN=C(c3ccccc3)S2)ccc1OCc1ccccc1Cl (configuration not stated)	none
Cc1ccc(S(=O)(=O)N(C)c2c(C)ccc(S(=O)(=O)Nc3ccncc3)c2C)cc1	none
O=C(O)/C=C\C(=O)Nc1ccc(N2CCN(c3ccc(Cl)cc3)CC2)cc1	none
CCn1c(=O)n(CC)c2cc(N3CCCC3)c(NC(=O)c3ccccc3OC)cc21	KCNK9 inh -8.97 | KCNK9 inh conf 42.0% | Kir2-1 spec inactive | KCNK9 uninduced inactive
CSc1ccc(CN(C)CC(=O)Nc2ccc(C)cc2Br)cc1	none | KCNK9 inh conf inactive | Kir2-1 spec inactive | KCNK9 uninduced inactive
CCOCC(=O)Nc1ccc([N+](=O)[O-])cc1OC	none
COc1cc(Cl)ccc1OCc1cc(C(=O)NCC(C)c2ccccc2)no1 (configuration not stated)	none | KCNK9 inh conf inactive | Kir2-1 spec inactive | KCNK9 uninduced inactive
COc1cc(-c2nc(-c3ccccc3)c(-c3cc([N+](=O)[O-])ccc3C)[nH]2)cc(OC)c1OC	KCNQ1 inh 9, KCNK3 inh -11, KCNK9 inh -14 | KCNK9 inh conf 60% | Kir2-1 spec inactive | KCNK9 uninduced 24%
Cc1nccn1-c1ccc(C(F)(F)F)cc1[N+](=O)[O-]	none
Cn1cc(CN2CCCC(CO)(Cc3ccccc3)C2)c2ccccc21 (configuration not stated)	none | KCNK9 inh conf inactive | Kir2-1 spec inactive | KCNK9 uninduced 28%
O=C(COc1ccc(Cl)cc1Br)NC(=O)NCc1ccccc1	none
O/N=C/c1cc(Br)ccc1OCc1ccc(F)cc1	none
COc1ccc(OC)c(NC(=O)CN(C)CC(=O)Nc2ccccc2Cl)c1	none
CCOc1ccc(C(c2nnnn2C(C)(C)C)N2CCN(C(=O)c3ccco3)CC2)cc1 (configuration not stated)	none
COc1cccc(OC)c1C(=O)NC(=O)Nc1c(F)c(F)c(F)c(F)c1F	none
COC(=O)c1ccccc1NC(=O)C12CC3CC(C1)CC(n1cnc(Cl)n1)(C3)C2	none | KCNK9 inh conf inactive | Kir2-1 spec inactive | KCNK9 uninduced inactive
Cc1cccc(NC(=O)CN2CCc3cc4c(cc3C2C)OCCCO4)c1 (configuration not stated)	none | KCNK9 inh conf inactive | Kir2-1 spec inactive | KCNK9 uninduced inactive
CCC1=NN2C(=N)/C(=C/c3cc(C)n(Cc4ccccc4)c3C)C(=O)N=C2S1	none
O=C(CCN1CCCC1)Nc1ccc(Br)cc1	none
Cc1cccc(-n2c(O)c(C=NCCCN3CCOCC3)c3ccccc3c2=O)c1	none
O=C(NC1CCCC1)C(c1ccccc1F)N(C(=O)c1csnn1)C1CC1 (configuration not stated)	none
Cc1cccc2nc(-c3ccccc3)nc(N[C@@H](CO)c3ccccc3)c12	KCNK9 inh -8.3 | KCNK9 inh conf 50% | Kir2-1 spec inactive | KCNK9 uninduced 44%
COc1ccccc1N(Cc1ccccc1)S(=O)(=O)c1cccc(C(=O)Nc2ccccn2)c1	none
O=S(=O)(NCC(c1ccco1)N1CCN(c2ccccc2F)CC1)c1ccc2c(c1)OCCO2 (configuration not stated)	none
CC(=O)N1CCN(C(=O)c2ccc(OC3CCN(Cc4ccccn4)CC3)cc2)CC1	none
O=c1cc(N2CCCCC2)c(-c2ccccc2)nn1Cc1ccc(F)cc1	KCNK9 inh -12 | KCNK9 inh conf 60% | Kir2-1 spec inactive | KCNK9 uninduced 36%
CSc1ccc(C(=O)C2CCCN(C(=O)c3ccc4c(c3)OCO4)C2)cc1 (configuration not stated)	none | KCNK9 inh conf inactive | Kir2-1 spec inactive | KCNK9 uninduced inactive
COc1ccc(S(=O)(=O)n2ccc(C(C)Oc3ccc(-c4ccccc4)c(F)c3)n2)cc1 (configuration not stated)	KCNK9 inh -11 | KCNK9 inh conf 61% | Kir2-1 spec inactive | KCNK9 uninduced 40%
COc1ccc(C)c(-n2c(=O)n(Cc3ccccc3)c(=O)c3[nH]cnc32)c1	none
NC1=NC(c2ccc(Br)cc2)n2c(nc3ccccc32)N1 (configuration not stated)	none
CCOc1ccc(-c2cc(NC(=O)c3c(F)cccc3F)c(C(=O)O)s2)cc1	none | KCNK9 inh conf inactive | Kir2-1 spec inactive | KCNK9 uninduced inactive
Cn1c(Sc2ccc(Cl)cc2)c(C=O)c2ccccc21	KCNQ1 inh 7, KCNK9 inh -8.2 | KCNK9 inh conf 57% | Kir2-1 spec inactive | KCNK9 uninduced 46%
COC(=O)C(C)Oc1cc(OC(C)C(=O)OC)c2c(C)c(Cl)c(=O)oc2c1 (configuration not stated)	none | KCNK9 inh conf inactive | Kir2-1 spec inactive | KCNK9 uninduced inactive
Nn1c(SCC(=O)Nc2ccc(Oc3ccccc3)cc2)nnc1C1CC1	none | KCNK9 inh conf inactive | Kir2-1 spec inactive | KCNK9 uninduced inactive
O=C(CN1CCN(c2ccccn2)CC1)N1c2ccccc2Sc2ccc(C(F)(F)F)cc21	none | KCNK9 inh conf inactive | Kir2-1 spec inactive | KCNK9 uninduced inactive
COc1cccc(CC2(CO)CCCN(Cc3ccc(OC)c(C)c3OC)C2)c1 (configuration not stated)	none | KCNK9 inh conf inactive | Kir2-1 spec inactive | KCNK9 uninduced inactive
Cc1cc(C)c(C)c(OCc2nc(-c3cccnc3)no2)c1	none
COc1ccc(Br)cc1CN(C)CC(=O)Nc1ccccc1Cl	Kir21 block -5.42, KCNK9 inh -8.71 | KCNK9 inh conf 33.5% | Kir2-1 spec 36.5% | KCNK9 uninduced 36.5%
O=[N+]([O-])c1cc([N+](=O)[O-])c(Oc2ccccc2F)cc1NN1CCCCC1	none
Fc1ccccc1Cc1noc(CN2CCN(C/C=C/c3ccccc3)CC2)n1	none | KCNK9 inh conf inactive | Kir2-1 spec inactive | KCNK9 uninduced inactive
COc1ccc(C2(c3ccc(OC)cc3)NC(=O)N(CC(=O)Nc3ccc(C(N)=O)cc3)C2=O)cc1	none
CCOC(=O)c1c(NC(=O)COC(=O)c2cc(OC)c(OC)cc2[N+](=O)[O-])sc(C)c1C	none
NC(=O)CCn1nc(-c2ccc(Cl)cc2)c2ccccc2c1=O	none
Cc1ccccc1COC(=O)CNC(=O)c1sc2ccccc2c1Cl	none | KCNK9 inh conf inactive | Kir2-1 spec inactive | KCNK9 uninduced inactive
CC(C)c1ccc(NC(=O)[C@@H](C)NC(=O)[C@@H]2Cc3ccccc3CN2)cc1	none
COc1ccc(CN2CCN(C(c3ccc(F)cc3)c3ccc(F)cc3)CC2)c(OC)c1OC	none | KCNK9 inh conf inactive | Kir2-1 spec inactive | KCNK9 uninduced inactive
